Source: ChEMBL document CHEMBL1124565, “Synthesis and receptor affinities of some conformationally restricted analogues of the dopamine D1 selective ligand (5R)-8-chloro-2,3,4,5-tetrahydro-3-methyl-5-phenyl- 1H-3-benzazepin-7-ol” (J Med Chem, 1989)

Tests used:
D(2) dopamine receptor [1] = molecular target: T1, D(2) dopamine receptor (Rattus norvegicus, UniProt P61169); assay: Displacement of [3H]spiperone from rat striatal homogenate dopamine receptor D2
Procedure, shortened: (§1)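 Striatum from male Sprague-Dawley rats (150-250 g), homogenized in ice-cold 50 mM Tris-HCl pH 7.4, centrifuged 20000g 10 min twice, resuspended in Tris buffer with 120 mM NaCl, 5 mM CaCl2, 1 mM MgCl2. Competition against [3H]spiperone (final approximately 0.3 nM), triplicate tubes, 37 °C 20 min, vacuum filtration over GF/B with ice-cold buffer rinses, scintillation counting.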

D(1A) dopamine receptor [2] = molecular target: T2, D(1A) dopamine receptor (Rattus norvegicus, UniProt P18901); assay: Inhibition of [3H]SCH-23390 binding to rat striatal homogenate dopamine receptor D1
Procedure, shortened: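 Pooled striatal membranes from male Sprague-Dawley rats (150-250 g), washed twice by homogenization/centrifugation (20000g, 10 min) in 50 mM Tris-HCl pH 7.4, final buffer adding 120 mM NaCl, 5 mM CaCl2, 1 mM MgCl2. Test agents at various concentrations compete with [3H]SCH 23390; triplicate, 37 °C for 20 min, rapid GF/B filtration, liquid scintillation counting.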

D(2) dopamine receptor [3] = molecular target: T1, D(2) dopamine receptor; assay: In vitro affinity of compound towards Dopamine receptor D2 was determined by measuring their ability to displace [3H]spiperone from rat striatal homogenates; procedure, shortened: as §1
D(1A) dopamine receptor [4] = molecular target: T2, D(1A) dopamine receptor; assay: In vitro affinity of compound towards dopamine (D1) receptor was determined by measuring their ability to displace [3H]SCH-23,390 from rat striatal homogenates

T1 sequence (P61169 whole entry): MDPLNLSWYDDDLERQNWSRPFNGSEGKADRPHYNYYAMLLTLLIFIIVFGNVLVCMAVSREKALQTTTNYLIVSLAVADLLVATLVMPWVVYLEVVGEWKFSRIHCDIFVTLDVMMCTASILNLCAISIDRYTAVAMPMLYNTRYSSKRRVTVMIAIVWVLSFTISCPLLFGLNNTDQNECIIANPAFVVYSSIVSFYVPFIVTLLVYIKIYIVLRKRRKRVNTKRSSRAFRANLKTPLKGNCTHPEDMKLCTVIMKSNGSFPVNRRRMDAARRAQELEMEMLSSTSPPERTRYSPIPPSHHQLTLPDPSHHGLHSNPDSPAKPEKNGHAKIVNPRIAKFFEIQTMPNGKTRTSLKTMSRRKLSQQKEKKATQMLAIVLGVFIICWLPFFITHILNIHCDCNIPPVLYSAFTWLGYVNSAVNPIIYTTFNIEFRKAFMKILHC
T2 sequence (P18901 whole entry): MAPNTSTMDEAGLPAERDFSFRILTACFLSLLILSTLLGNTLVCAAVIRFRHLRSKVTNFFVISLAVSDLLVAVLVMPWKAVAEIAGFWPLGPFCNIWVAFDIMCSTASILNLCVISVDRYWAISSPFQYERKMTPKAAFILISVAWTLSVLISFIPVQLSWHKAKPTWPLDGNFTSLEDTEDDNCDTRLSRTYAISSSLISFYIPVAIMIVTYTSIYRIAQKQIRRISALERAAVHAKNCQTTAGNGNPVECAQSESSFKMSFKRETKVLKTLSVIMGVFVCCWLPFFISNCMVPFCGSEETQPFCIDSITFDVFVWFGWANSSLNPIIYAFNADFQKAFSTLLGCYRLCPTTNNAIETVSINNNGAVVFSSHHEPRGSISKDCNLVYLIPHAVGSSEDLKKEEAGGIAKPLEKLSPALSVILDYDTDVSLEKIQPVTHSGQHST

Structure (SMILES)	Ki (D(2) dopamine receptor [1])	Ki (D(1A) dopamine receptor [2])	Ki (D(2) dopamine receptor [3])	Ki (D(1A) dopamine receptor [4])
COc1cc2c(cc1O)[C@H]1c3ccccc3CC[C@@H]1N(C)CC2	2480 nM	23.6 nM	–	–
CN1CCc2cc(Cl)c(O)cc2[C@H]2c3ccccc3CC[C@H]21	–	898 nM	–	–
COc1cc2c(cc1O)[C@@H]1c3ccccc3CC[C@@H]1N(C)CC2	> 100000 nM	4200 nM	–	–
COc1cc2c(cc1O)CCN(C)[C@H]1CCc3ccccc3[C@H]21	6400 nM	1660 nM	–	–
CN1CCc2ccc(O)cc2[C@H]2c3ccccc3CC[C@@H]21	7870 nM	72.6 nM	–	–
CN1CCc2cc(O)c(O)cc2[C@@H]2c3ccccc3CC[C@@H]21	–	–	> 100000 nM	1730 nM
COc1cc2c(cc1O)CCN(C)[C@H]1CCc3ccccc3[C@@H]21	> 100000 nM	24400 nM	–	–
CN1CCc2cc(O)c(O)cc2[C@H]2c3ccccc3CC[C@@H]21	–	–	2410 nM	68 nM
CN1CCc2cc(Cl)c(O)cc2[C@@H]2c3ccccc3CC[C@@H]21	–	513 nM	–	–
Cc1cc2c(cc1O)[C@H]1c3ccccc3CC[C@@H]1N(C)CC2	1510 nM	7.1 nM	–	–
CN1CCc2cc(Cl)c(O)cc2[C@@H]2c3ccccc3CC[C@H]21	–	531 nM	–	–
CN1CCc2cc(Cl)c(O)cc2[C@@H]2c3ccccc3CC[C@@H]21 (relative stereo)	–	474 nM	–	–
CN1CCc2cc(Cl)c(O)cc2C2c3ccccc3CCC21 (trans isomer)	–	3.3 nM	–	–
CN1CCc2cc(Cl)c(O)cc2[C@H]2c3ccccc3CC[C@@H]21 [ECOPIPAM]	–	1.9 nM	–	–
